Measured values gathered from unrelated publications.
Protocols differ between the studies behind these lines.
Target: Cyclin-dependent kinase 8 (CDK8, Homo sapiens, UniProt P49336)

SMILES	test	setting	quantity	result
Cc1ccc(NC(=O)c2ccnc(C(F)(F)F)c2)cc1-c1cc(OCCO)nc(N2CCOCC2)c1	binding, competition with immobilised ligand	1 µM	remaining binding	100%
Cc1cc(S(=O)(=O)N[C@H]2CC[C@H](CN3CCN(c4ccc(C5CCC(=O)NC5=O)cc4F)CC3)CC2)ccc1Nc1ncc(C(F)(F)F)c(N2CCC[C@](C)(O)C2)n1 (some centres unmarked)	binding, competition with immobilised ligand	1 µM	remaining binding	76%
CC#CC(=O)N1CCC[C@H]1c1nc(-c2ccc(C(=O)Nc3ccccn3)cc2)c2c(N)nccn12	enzyme activity, inhibitor	1 µM	inhibition	5%
C[C@H]1CC[C@H](n2c3cnccc3c3cnc(Nc4ccc5c(n4)CCN(C(=O)CO)C5)nc32)CC1	binding, competition with immobilised ligand	1 µM	remaining binding	100%
CO[C@@H]1[C@H](N(C)C(=O)c2ccccc2)C[C@H]2O[C@]1(C)n1c3ccccc3c3c4c(c5c6ccccc6n2c5c31)C(=O)NC4	enzyme activity, inhibitor	1 µM	inhibition	5%
C[C@]1(O)CCCN(c2nc(Nc3ccc(S(=O)(=O)N[C@H]4CC[C@H](CN5CCN(c6ccc(C7CCC(=O)NC7=O)cc6F)CC5)CC4)cc3Cl)ncc2C(F)(F)F)C1 (some centres unmarked)	binding, competition with immobilised ligand	1 µM	remaining binding	80%
C1=C/COCc2cc(ccc2OCCN2CCCC2)Nc2nccc(n2)-c2cccc(c2)COC/1	cell-free assay	0.1 µM	remaining signal	75%
CCCCC(=O)Nc1ccc(-c2ccc3ncn(CCC)c(=O)c3c2)cn1	binding, competition with immobilised ligand	0.5 µM	remaining binding	83%
